Source: ChEMBL document CHEMBL1132359, “Thiazolothiazepine inhibitors of HIV-1 integrase” (J Med Chem, 1999)

Key:
[1] = biological target: T1, Human immunodeficiency virus type 1 integrase (Human immunodeficiency virus 1, UniProt Q7ZJM1); test: Inhibition of the 3'-processing activity of HIV-1 integrase
Procedure, shortened: (§1)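 Then 20 nM 5′-32P-labeled linear oligonucleotide substrate added and incubated a further 1 h. Products separated on denaturing 20% polyacrylamide/urea gel and quantified by phosphorimaging. IC50 read from a plot of percent inhibition versus concentration.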

[2] = biological target: T1, Human immunodeficiency virus type 1 integrase; test: Inhibition of the 3'-end joining activity of HIV-1 integrase; procedure, shortened: as §1
CCRF-CEM [3] = test: The compound was tested for inhibitory activity against HIV-1; type: functional, cell-based; conditions: Homo sapiens
CCRF-CEM [4] = test: Tested for cytotoxicity in CEM cells; type: functional; conditions: Homo sapiens
CCRF-CEM [5] = test: The compound was tested for inhibitory activity against HIV-1 infected CEM cells; type: functional, cell-based; conditions: Homo sapiens
CCRF-CEM [6] = test: The compound was tested for cytotoxicity against HIV-1 infected CEM cells; type: functional; conditions: Homo sapiens

T1 sequence (Q7ZJM1 whole entry): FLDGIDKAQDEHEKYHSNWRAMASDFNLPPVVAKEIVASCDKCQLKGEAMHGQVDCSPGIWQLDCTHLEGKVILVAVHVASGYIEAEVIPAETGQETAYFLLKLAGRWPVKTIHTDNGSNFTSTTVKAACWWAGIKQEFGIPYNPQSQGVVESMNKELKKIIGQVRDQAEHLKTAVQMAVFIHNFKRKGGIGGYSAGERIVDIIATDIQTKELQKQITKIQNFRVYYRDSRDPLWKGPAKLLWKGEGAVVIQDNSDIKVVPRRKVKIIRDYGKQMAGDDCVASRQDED

Row | SMILES | IC50 [1] [µM] | IC50 [2] [µM] | EC50 (CCRF-CEM [3]) [µM] | CC50 (CCRF-CEM [4]) [µM] | EC50 (CCRF-CEM [5]) [µM] | CC50 (CCRF-CEM [6]) [µM]
1 | COc1ccc2c(c1)C(=O)N1C[S+]([O-])CC1C(=O)S2 (stereo unspecified) | 84.5 | 142 | – | – | – | –
2 | COc1ccc2c(c1)C(=O)N1CSCC1C(=O)S2 (stereo unspecified) | 155 | 155 | > 200 | > 200 | – | –
3 | O=C1Sc2ccccc2Cn2cccc21 | 590 | 300 | 146 | > 200 | – | –
4 | O=C1Sc2cc3ccccc3cc2C(=O)N2CCSC12 (stereo unspecified) | 40 | 47 | 60 | > 316 | – | –
5 | COc1cc2c(cc1OC)C(=O)N1CSCC1C(=O)S2 (stereo unspecified) | 670 | 333 | > 50 | > 50 | – | –
6 | Cc1ccc2c(c1)C(=O)N1CSCC1C(=O)S2 (stereo unspecified) | 52 | 63 | – | 35 | – | –
7 | O=C1c2ccccc2SCC2CSC(c3ccccc3)N12 (stereo unspecified) | 372 | 376 | – | – | – | –
8 | CC(=O)OC1Sc2ccccc2C(=O)N2CCCC12 (stereo unspecified) | > 1000 | > 1000 | > 200 | > 200 | – | –
9 | CN1CCN(Cc2ccc3n2Cc2ccccc2SC3c2ccccc2)CC1 (stereo unspecified) | > 1000 | > 1000 | – | – | – | –
10 | O=C1Sc2ccc(Cl)cc2C(=O)N2C[S+]([O-])CC12 (stereo unspecified) | 260 | 280 | – | – | – | –
11 | CCOC(=O)C1Sc2ccccc2Cn2cccc21 (stereo unspecified) | > 1000 | > 1000 | – | – | – | –
12 | O=C1Sc2ccccc2C(=O)N2C[S+]([O-])CC12 (stereo unspecified) | 200 | 215 | – | – | – | –
13 | O=C1Sc2ccccc2C(=O)N2COCC12 (stereo unspecified) | > 333 | > 333 | – | – | – | –
14 | O=C1Sc2ccccc2C(=O)N2CSCC12 (stereo unspecified) | 208 | 227 | > 200 | > 200 | – | –
15 | O=C1Sc2ccc(Cl)cc2C(=O)N2CSCC12 (stereo unspecified) | 158 | 160 | > 100 | > 100 | – | –
16 | CN(C)Cc1ccc2n1Cc1ccccc1SC2c1ccc(F)cc1 (stereo unspecified) | > 1000 | > 1000 | – | – | – | –

Row | SMILES | IC50 [1] [µM] | IC50 [2] [µM] | EC50 (CCRF-CEM [3]) [µM] | CC50 (CCRF-CEM [4]) [µM] | EC50 (CCRF-CEM [5]) [µM] | CC50 (CCRF-CEM [6]) [µM]
17 | O=C1Sc2ccccc2C(=O)N2CCCCC12 (stereo unspecified) | 406 | 343 | > 200 | > 200 | – | –
18 | COc1cc2c(cc1OC)C(=O)N1CCCC1C(=O)S2 (stereo unspecified) | > 1000 | > 1000 | > 200 | > 200 | – | –
19 | COC1Sc2ccccc2C(=O)N2CCCC12 (stereo unspecified) | > 1000 | > 1000 | > 200 | > 200 | – | –
20 | Cc1ccc2c(c1)C(=O)N1CC[S+]([O-])C1C(=O)S2 (stereo unspecified) | 590 | 590 | > 100 | > 100 | – | –
21 | COc1cc2c(cc1OC)C(=O)N1CCCC1CS2 (stereo unspecified) | > 1000 | > 1000 | > 200 | > 200 | – | –
22 | O=C1Sc2cc3ccccc3cc2C(=O)N2CSCC12 (stereo unspecified) | 92 | 100 | 280 | > 316 | – | –
23 | O=C1Sc2cc([N+](=O)[O-])ccc2C(=O)N2CSCC12 (stereo unspecified) | 90 | 100 | > 50 | > 50 | – | –
24 | CN1CCN(C2Sc3ccccc3C(=O)N3CCCC23)CC1 (stereo unspecified) | > 1000 | > 1000 | > 125 | > 125 | – | –
25 | O=C1Sc2ccc(Cl)cc2C(=O)N2CCSC12 (stereo unspecified) | 151 | 120 | > 50 | > 50 | – | –
26 | O=C1Sc2ccc(Br)cc2C(=O)N2CSCC12 (stereo unspecified) | 87 | 74 | > 200 | > 200 | – | –
27 | Cc1ccc2c(c1)C(=O)N1CCSC1C(=O)S2 (stereo unspecified) | 64 | 55 | – | – | – | –
28 | O=C1c2ccccc2SC(O)(c2ccccc2)C2CCCN12 (stereo unspecified) | > 1000 | > 1000 | – | – | – | –
29 | O=C1Sc2ccccc2C(=O)N2CCSC12 (stereo unspecified) | 110 | 146 | – | – | 107 | > 200
30 | O=C1Sc2ccc(Br)cc2C(=O)N2CCSC12 (stereo unspecified) | 58 | 48 | – | – | – | –
31 | O=C1c2ccccc2SC(O)C2CCCN12 (stereo unspecified) | > 1000 | > 1000 | > 200 | > 200 | – | –
